{
  "source": "ChEMBL document CHEMBL1125875",
  "about": "“Renin inhibitory peptides. Incorporation of polar, hydrophilic end groups into an active renin inhibitory peptide template and their evaluation in a human renin infused rat model and in conscious sodium-depleted monkeys” (J Med Chem, 1991)",
  "note": "Numbered stars: 1 amine (or outer) side, 2 acyl side, 3 side chain; on linkers, the order of the positions; unused ones are H or OH. Square brackets hold non-standard residues; d marks the D form. Peptide text beside a SMILES is read from it. * marks the point of attachment. ξ: configuration not given here. LeuΨ(ξCHOHCH2)Val = CC(C)C[C@H](N[*:1])C(O)C[C@H](C(=O)[*:2])C(C)C; X1 = CC(C)[C@H](C[C@H](O)[C@H](CC1CCCCC1)N[*:1])C(=O)[*:2]; Suberoyl(NMe-taurine) = CN(CCS(=O)(=O)O)C(=O)CCCCCCC(=O)*; X3 = CC(C)C[C@H](N[*:1])[C@@H](O)C[C@H](C(=O)[*:2])C(C)C; NH(2-picolyl-N-oxide) = [O-][n+]1ccccc1CN*; γGlu = O=C(O)[C@H](CCC(=O)[*:2])N[*:1]; NMeH = CN[C@@H](Cc1c[nH]cn1)C(=O)O; NHCH2(2-pyridyl) = c1ccc(CN*)nc1; X4 = O=C(CCCO[P+]([O-])(O)O)*; X5 = O=C(CCCOP(=O)(O)O)*; X2 = O=C(COP(=O)(O)O)*",
  "data": [
    {"molecular_target": "T1, Renin (Homo sapiens, UniProt P00797)", "T1 sequence (P00797 whole entry)": "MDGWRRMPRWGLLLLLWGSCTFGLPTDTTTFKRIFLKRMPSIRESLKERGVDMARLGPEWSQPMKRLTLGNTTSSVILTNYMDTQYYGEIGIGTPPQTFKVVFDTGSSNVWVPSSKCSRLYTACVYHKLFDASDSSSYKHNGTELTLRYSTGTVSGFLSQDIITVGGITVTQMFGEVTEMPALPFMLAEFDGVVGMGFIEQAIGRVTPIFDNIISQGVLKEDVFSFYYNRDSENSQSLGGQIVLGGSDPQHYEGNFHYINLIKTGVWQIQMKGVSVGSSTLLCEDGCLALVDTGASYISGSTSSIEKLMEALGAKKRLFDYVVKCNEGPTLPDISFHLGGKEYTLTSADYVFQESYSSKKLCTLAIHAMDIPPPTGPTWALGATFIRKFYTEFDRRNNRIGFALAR", "test": "Inhibition of human plasma renin.", "format": "cell-free", "summary_of_the_method": "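IC50 taken as the inhibitor concentration at which 50% of renin enzymatic activity remains.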", "units": {"IC50": "nM"}, "values": [
      {"smiles": "CC[C@H](C)[C@H](NC(=O)[C@@H](C[C@H](O)[C@H](CC(C)C)NC(=O)[C@H](Cc1c[nH]cn1)N(C)C(=O)[C@H](Cc1ccccc1)NC(=O)CCCCCCC(=O)N(C)CCS(=O)(=O)O)C(C)C)C(=O)NCc1cccc[n+]1[O-]", "IC50": 1.2},
      {"smiles": "CC[C@H](C)[C@H](NC(=O)[C@@H](CC(O)[C@H](CC(C)C)NC(=O)[C@H](Cc1c[nH]cn1)N(C)C(=O)[C@H](Cc1ccccc1)NC(=O)[C@@H]1CCCN1C(=O)CCCCCCC(=O)N(C)CCS(=O)(=O)O)C(C)C)C(=O)NCc1ccccn1", "note": "(some centres undefined) ({Suberoyl(NMe-taurine)}-PF[NMeH][LeuΨ(ξCHOHCH2)Val]I-{NHCH2(2-pyridyl)})", "IC50": 1.8},
      {"smiles": "CC(C)CCNC(=O)[C@@H](C[C@H](O)[C@H](CC1CCCCC1)NC(=O)[C@H](Cc1c[nH]cn1)N(C)C(=O)[C@H](Cc1ccccc1)NC(=O)CC(C)(C)N)C(C)C", "IC50": 0.41},
      {"smiles": "CC[C@H](C)[C@H](NC(=O)[C@@H](C[C@H](O)[C@H](CC1CCCCC1)NC(=O)[C@H](Cc1c[nH]cn1)N(C)C(=O)[C@H](Cc1ccccc1)NC(=O)CC(C)(C)N)C(C)C)C(=O)NCc1ccccn1", "IC50": 0.29},
      {"smiles": "CC[C@H](C)[C@H](NC(=O)[C@@H](C[C@H](O)[C@H](CC1CCCCC1)NC(=O)[C@H](Cc1c[nH]cn1)N(C)C(=O)[C@H](Cc1ccccc1)NC(=O)[C@@H]1CCCN1C(=O)CC[C@H](N)C(=O)O)C(C)C)C(=O)NCc1ccccn1", "note": "(γGlu-PF[NMeH][X1]I-{NHCH2(2-pyridyl)})", "IC50": 0.29},
      {"smiles": "CC[C@H](C)[C@H](NC(=O)[C@@H](C[C@H](O)[C@H](CC1CCCCC1)NC(=O)[C@H](Cc1c[nH]cn1)N(C)C(=O)[C@H](Cc1ccccc1)NC(=O)[C@@H]1CCCN1C(=O)CC[C@H](N)C(=O)O)C(C)C)C(=O)NCc1cccc[n+]1[O-]", "note": "(γGlu-PF[NMeH][X1]I-{NH(2-picolyl-N-oxide)})", "IC50": 0.32},
      {"smiles": "CC(C)CCNC(=O)[C@@H](C[C@H](O)[C@H](CC1CCCCC1)NC(=O)[C@H](Cc1c[nH]cn1)N(C)C(=O)[C@H](Cc1ccccc1)NC(=O)[C@@H]1CCCN1C(=O)CC[C@H](N)C(=O)O)C(C)C", "IC50": 0.28},
      {"smiles": "CC[C@H](C)[C@H](NC(=O)[C@@H](CC(O)[C@H](CC(C)C)NC(=O)[C@H](Cc1c[nH]cn1)N(C)C(=O)[C@H](Cc1ccccc1)NC(=O)[C@@H]1CCCN1C(=O)COP(=O)(O)O)C(C)C)C(=O)NCc1cccc[n+]1[O-]", "note": "(some centres undefined) (X2-PF[NMeH][LeuΨ(ξCHOHCH2)Val]I-{NH(2-picolyl-N-oxide)})", "IC50": 2.5},
      {"smiles": "CC[C@H](C)[C@H](NC(=O)[C@@H](CC(O)[C@H](CC(C)C)NC(=O)[C@H](Cc1cnc[nH]1)N(C)C(=O)[C@H](Cc1ccccc1)NC(=O)[C@@H]1CCCN1C(=O)CCCO[P+]([O-])(O)O)C(C)C)C(=O)NCc1cccc[n+]1[O-]", "note": "(some centres undefined) (X4-PF[NMeH][LeuΨ(ξCHOHCH2)Val]I-{NH(2-picolyl-N-oxide)})", "IC50": 1.9},
      {"smiles": "CC[C@H](C)[C@H](NC(=O)[C@@H](CC(O)[C@H](CC(C)C)NC(=O)[C@H](Cc1c[nH]cn1)N(C)C(=O)[C@H](Cc1ccccc1)NC(=O)[C@@H]1CCCN1C(=O)CCCCCCC(=O)N(C)CCS(=O)(=O)O)C(C)C)C(=O)NCc1cccc[n+]1[O-]", "note": "(some centres undefined) ({Suberoyl(NMe-taurine)}-PF[NMeH][LeuΨ(ξCHOHCH2)Val]I-{NH(2-picolyl-N-oxide)})", "IC50": 0.31},
      {"smiles": "CC[C@H](C)[C@H](NC(=O)[C@@H](C[C@H](O)[C@H](CC(C)C)NC(=O)[C@H](Cc1c[nH]cn1)N(C)C(=O)[C@H](Cc1ccccc1)NC(=O)CCCCCCC(=O)N(C)CCS(=O)(=O)O)C(C)C)C(=O)NCc1ccccn1", "IC50": 0.66},
      {"smiles": "CC[C@H](C)[C@H](NC(=O)[C@@H](C[C@H](O)[C@H](CC1CCCCC1)NC(=O)[C@H](Cc1c[nH]cn1)N(C)C(=O)[C@H](Cc1ccccc1)NC(=O)CC(C)(C)N)C(C)C)C(=O)NCc1cccc[n+]1[O-]", "IC50": 0.43},
      {"smiles": "CC[C@H](C)[C@H](NC(=O)[C@@H](C[C@H](O)[C@H](CC(C)C)NC(=O)[C@H](Cc1c[nH]cn1)N(C)C(=O)[C@H](Cc1ccccc1)NC(=O)[C@@H]1CCCN1C(=O)COP(=O)(O)O)C(C)C)C(=O)NCc1ccccn1", "note": "(X2-PF[NMeH][X3]I-{NHCH2(2-pyridyl)})", "IC50": 1.6},
      {"smiles": "CC[C@H](C)[C@H](NC(=O)[C@@H](C[C@H](O)[C@H](CC(C)C)NC(=O)[C@H](Cc1c[nH]cn1)N(C)C(=O)[C@H](Cc1ccccc1)NC(=O)[C@@H]1CCCN1C(=O)CCCOP(=O)(O)O)C(C)C)C(=O)NCc1ccccn1", "note": "(X5-PF[NMeH][X3]I-{NHCH2(2-pyridyl)})", "IC50": 0.45}
    ]}
  ]
}
